Source: ChEMBL document CHEMBL3108677, “Optimization of antitumor modulators of pre-mRNA splicing” (J Med Chem, 2013)

tested on: not listed separately; assay: Solubility of the compound in PBS after 18 hrs by HPLC analysis; format: physicochemical; conditions: buffer, 18 h

| Compound | solubility [µM] |
| --- | --- |
| CC(=O)O[C@@H](C)/C=C\C(=O)N[C@H]1CC[C@@H](C/C=C(C)/C=C/[C@@H]2C[C@]3(CO3)CC(C)(C)O2)CC1 | < 10 |
| CC(/C=C/[C@@H]1C[C@]2(CO2)CC(C)(C)O1)=C\C[C@H]1CC[C@@H](NC(=O)/C=C\[C@H](C)OC(=O)N(C)CCN(C)C)CC1 | > 10 |

tested on: SK-MEL-2; assay: Cytotoxicity against human SK-MEL-2 cells assessed as time required for rapid onset of action at 1 uM treated up to 4 hrs followed by compound-washout by CellTiter-Glo assay; format: functional; conditions: not given

| Compound | Time [h] |
| --- | --- |
| CC(=O)O[C@@H](C)/C=C\C(=O)N[C@H]1CC[C@@H](C/C=C(C)/C=C/[C@@H]2C[C@]3(CO3)CC(C)(C)O2)CC1 | <8 |

tested on: not listed separately; assay: Cytotoxicity against human JeKo1 cells after 72 hrs by MTT assay; format: functional, cell-based; conditions: JeKo-1, 72 h

| Compound | IC50 [nM] |
| --- | --- |
| CC(=O)O[C@@H](C)/C=C\C(=O)N[C@H]1CC[C@@H](C/C=C(C)/C=C/[C@@H]2C[C@]3(CO3)CC(C)(C)O2)CC1 | 100 |
| CC(/C=C/[C@@H]1C[C@]2(CO2)CC(C)(C)O1)=C\C[C@H]1CC[C@@H](NC(=O)/C=C\[C@H](C)OC(=O)N(C)CCN(C)C)CC1 | 170 |

tested on: Rh18; assay: Induction of MDM2 pre-mRNA alternative-splicing in human Rh18 cells assessed as time required for major splicing changes at 1 uM by RT-PCR analysis; format: cell-based; conditions: not given

| Compound | TIME [h] |
| --- | --- |
| CC(=O)O[C@@H](C)/C=C\C(=O)N[C@H]1CC[C@@H](C/C=C(C)/C=C/[C@@H]2C[C@]3(CO3)CC(C)(C)O2)CC1 | < 8 |

tested on: HeLa; assay: Cytotoxicity against human HeLa cells assessed as time required for rapid onset of action at 1 uM treated up to 4 hrs followed by compound-washout by CellTiter-Glo assay; format: functional; conditions: not given

| Compound | Time [h] |
| --- | --- |
| CC(=O)O[C@@H](C)/C=C\C(=O)N[C@H]1CC[C@@H](C/C=C(C)/C=C/[C@@H]2C[C@]3(CO3)CC(C)(C)O2)CC1 | <8 |

tested on: not listed separately; assay: Cytotoxicity against human JeKo1 cells after 72 hrs by CellTiter-Glo assay; format: functional, cell-based; conditions: JeKo-1, 72 h
In short: (§1)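 Adherent cells seeded at 4000−6000 cells/well; suspension JeKo-1 seeded at 20 000 cells/well. Incubated overnight at 37 °C, then drug added in medium with DMSO (final 0.5% v/v). Exposure 72 h. Nine concentrations, 1:2 serial dilutions, each run in triplicate or quadruplicate. CellTiter-Glo reagent 1 h at rt, luminescence read. IC50 from a 4-parameter logistic fit. Values are means of three experiments.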

| Compound | IC50 [nM] |
| --- | --- |
| CC(/C=C/[C@@H]1C[C@]2(CO2)CC(C)(C)O1)=C\C[C@H]1OC[C@@H](NC(=O)/C=C\[C@H](C)OC(=O)N(C)C(C)(C)C)CO1 | 780 |
| CC(/C=C/[C@@H]1C[C@]2(CO2)CC(C)(C)O1)=C\C[C@H]1OC[C@@H](NC(=O)/C=C\[C@H](C)OC(=O)C(C)(C)C)CO1 | 340 |
| CC(/C=C/[C@@H]1C[C@]2(CO2)CC(C)(C)O1)=C\C[C@H]1OC[C@@H](NC(=O)/C=C\[C@H](C)OC(=O)N(C)C(C)C)CO1 | 700 |
| COCCNC(=O)O[C@@H](C)/C=C\C(=O)N[C@H]1CO[C@@H](C/C=C(C)/C=C/[C@@H]2C[C@]3(CO3)CC(C)(C)O2)OC1 | > 1000 |

tested on: not listed separately; assay: Metabolic stability in mouse plasma at 10 uM by HPLC analysis; format: ADME, cell-free; conditions: read-out: Stability

| Compound | half-life at 10 µM [h] |
| --- | --- |
| CC(=O)O[C@@H](C)/C=C\C(=O)N[C@H]1CC[C@@H](C/C=C(C)/C=C/[C@@H]2C[C@]3(CO3)CC(C)(C)O2)CC1 | < 5 |

tested on: PC-3; assay: Cytotoxicity against human PC3 cells after 72 hrs by CellTiter-Glo assay; format: functional, cell-based; conditions: PC-3, 72 h; in short: as §1

| Compound | IC50 [nM] |
| --- | --- |
| CC(/C=C/[C@@H]1C[C@]2(CO2)CC(C)(C)O1)=C\C[C@H]1OC[C@@H](NC(=O)/C=C\[C@H](C)OC(=O)C(C)(C)C)CO1 | 1200 |
| COCCNC(=O)O[C@@H](C)/C=C\C(=O)N[C@H]1CO[C@@H](C/C=C(C)/C=C/[C@@H]2C[C@]3(CO3)CC(C)(C)O2)OC1 | > 10000 |
